Hits are enriched below; roughly 1.9% of the tested compounds scored in any of these assays.
Vif inh – blocks HIV Vif function; HEK293T cells, Vif self-association by quenched fluorescence, imaging, 24 h; inhibition, % at 7.49 µM; hit rate 0.35% among 340,000; AID 602346; in the data active = inhibition above about 50%, passing the limit was not always enough
MsrA act – bovine methionine sulfoxide reductase A activation; purified bovine MsrA, absorbance read-out; hit rate 0.3% among 360,000; activation, % at 10.6 µM; AID 602163; in the data active = activation above about 7.5%;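 also: 0% = vehicle and 100% = reference activator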
N-glyco inh – N-linked glycosylation inhibition | D54 ERlucT glycosylation luciferase reporter, 24 h; percent of 100 nM tunicamycin response | hit rate 0.23% among 360,000 | AID 588692 | reporter increase, % at 12.5 µM;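 active = mean luciferase reporter signal, scaled so untreated is 0 and the glycosylation-blocking control 100, at or above a set limit in every replicate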;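 also: luciferase carries N-glycosylation sites so blocking glycosylation raises the light; 0% = median of neutral control wells and 100% = median of 100 nM tunicamycin wells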
MsrA inh – inhibitors of bovine MsrA; purified bovine MsrA, absorbance read-out; inhibition, % at 15.5 µM; hit rate 0.75% among 360,000; in the data active = inhibition above about 4.5%;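 also: 0% = vehicle wells with enzyme and 100% = reference inhibitor wells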
UCH37 DUB inh – inhibitors of human deubiquitinating enzyme UCH37 | Q9Y5K5 | purified proteasome/UCH37, Ub-AMC cleavage fluorescence | inhibition, % (test concentration not listed) | hit rate 0.33% among 330,000 | AID 588478;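 active = mean inhibition over replicate wells above about 20%, limit read from the data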;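 also: 0% = compound-free wells with enzyme and 100% = wells lacking proteasome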
Target sequence (Q9Y5K5 whole entry, looked up): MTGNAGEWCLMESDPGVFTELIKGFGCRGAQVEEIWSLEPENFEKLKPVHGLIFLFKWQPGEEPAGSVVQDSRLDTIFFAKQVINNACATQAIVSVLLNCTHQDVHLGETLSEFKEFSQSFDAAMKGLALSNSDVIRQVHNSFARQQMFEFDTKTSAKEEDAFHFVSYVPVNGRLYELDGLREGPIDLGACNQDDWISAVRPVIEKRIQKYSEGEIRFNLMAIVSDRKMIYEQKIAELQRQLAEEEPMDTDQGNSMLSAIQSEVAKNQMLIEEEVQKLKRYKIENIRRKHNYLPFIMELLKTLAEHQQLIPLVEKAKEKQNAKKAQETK
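Reagent: Ub-AMC substrate; assay system: Proteasome-associated human UCH37 deubiquitinase; controls: no-proteasome and no-compound wells; read-out: % inhibition of Ub-AMC cleavage fluorescence; timing: 30 min preincubation with enzyme, 25 min cleavage at room temperature; signal: AMC fluorescence from Ub-AMC cleavage, excitation 355 nm, emission 460 nm; buffer or medium: Tris-HCl pH 7.4 plus ovalbumin, ATP-MgCl2, DTT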
aDG glyco up – alpha-DG glycosylation activation. Pro5-aDG cells, alpha-DG glycosylation AlphaScreen (IIH6); 0% Pro5, 100% B10-LARGE cell signal. activation, % at 10 µM. hit rate 0.22% among 360,000;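 active = activation of at least 8% versus controls, or a plate z-score of at least 8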;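 also: Pro5 are CHO cells carrying HIG-tagged alpha-DG that lacks glycosylation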
* marks the source's active call; other numbers are inactive results; . = no result given.

SMILES | Vif inh | MsrA act | N-glyco inh | MsrA inh | UCH37 DUB inh | aDG glyco up
O=C(NN=Cc1ccco1)c1cc(C2CC2)nc2ccccc12 | . | . | . | . | 1 | .
Cc1cc(C)c(S(=O)(=O)N(C)CC(=O)N2CCCC2)c(C)c1 | 5 | -2 | 34* | 1 | . | 0
O=C(COc1ccccc1F)Nc1ccc2c(c1)CCC2 | -1 | -2 | 1 | 0 | -1 | 0
COc1ccc2c(c1)[C@H]1[C@H](CO2)[C@H](c2ccccc2)[C@]2(C)C(=O)Nc3ccc(C)cc3C(=O)N12 | -1 | -3 | 58* | 1 | . | 0
C(=NNc1ccc2nncn2n1)c1ccco1 | . | . | . | . | 12 | .
Cc1cc(=O)[nH]c(NN=Cc2ccc3c(c2)OCCO3)n1 | . | . | . | . | 1 | .
Cc1ccc(C(=O)NN=C2CC3CC=CC23)c(C)c1 (stereo unspecified) | . | . | . | . | 3 | .
COc1c(Br)cc(Br)cc1/C=N/NC(=O)c1cccnc1 | 5 | -1 | 30* | 0 | . | 0
COc1ccc(-c2nc(O)c3cnccn23)cc1 | 3 | -4 | 2 | 3 | 2 | 0
O=C(O)CCC(=O)Nc1ccc(-c2nc3ccc(C(=O)c4ccccc4)cc3[nH]2)cc1 | -11 | -4 | 0 | 4.6* | 0 | 0
Cc1cc(-c2n[nH]c(=S)n2N=Cc2ccc(Br)s2)n[nH]1 | . | . | . | . | 4 | .
O=C(NC1C=CS(=O)(=O)C1)c1sc2ccccc2c1Cl (stereo unspecified) | 18 | 2 | 32* | 0 | 1 | 0
COc1ccc([C@H]2CC(=O)C=C(/C=C/c3ccccc3)C2)cc1OC | 1 | 0 | 6 | 4.6* | 1 | 0
O=C1c2ccccc2C(Nc2ccc(S(=O)(=O)N3CCOCC3)cc2)N1c1ccccn1 (stereo unspecified) | 52* | -4 | -2 | 0 | 6 | 0
COc1ccc(C=NNC(=O)Cc2ccc(Cl)cc2)cc1OC | . | . | . | . | 35* | .
CC1CN(S(=O)(=O)c2cccc(C(=O)N3CCC(C(N)=O)CC3)c2)CC(C)O1 (stereo unspecified) | 53* | -2 | 1 | 0 | 0 | 0
CC(=O)c1sc(NN=Cc2ccccc2O)nc1C | . | . | . | . | -3 | .
CC1(C)CC(=O)C2=C(C1)N(Cc1cccnc1)C(=O)C2(NC(=O)c1cccnc1)C(F)(F)F (stereo unspecified) | 3 | 0 | 2 | 1 | 3 | 0
Cc1[nH]n(-c2ccc(Cl)cc2)c(=O)c1C=Nn1c(C)nc2ccccc2c1=O | . | . | . | . | 4 | .
COc1ccc(N/C=C/C(=O)c2cc(OC)c(OC)c(OC)c2)cc1 | -2 | -4 | 38* | 0 | 4 | 0
COc1ccc(C=NNC(=O)c2cc(C(C)(C)C)[nH]n2)cc1COc1ccc(F)cc1F | . | . | . | . | 1 | .
CC(C)(C)c1nnc2sc(SCC(=O)c3ccccc3)nn2c1=O | -1 | -1 | 5 | 3 | 5 | 0
O=C1C(Cl)=C(Nc2ccccc2)C(=O)c2ccccc21 | 12 | 0 | -23 | 1 | 6 | -1
O=C(Nc1cccc2ccccc12)c1ccc([N+](=O)[O-])o1 | -3 | 3 | 27* | 1 | 7 | 1
COc1c(Br)cc(Br)cc1C=NNC(=O)c1cccnc1 | . | . | . | . | 7 | .
SMILES | Vif inh | MsrA act | N-glyco inh | MsrA inh | UCH37 DUB inh | aDG glyco up
COC(=O)c1ccc(C=NNc2nc(-c3ccccc3)cs2)cc1 | . | . | . | . | -13 | .
Cc1ccsc1/C=N/NC(=O)c1c[nH]c2ccccc12 | 11 | -4 | -2 | 5.1* | . | 0
O=C(Nc1ccc(S(=O)(=O)Nc2ncccn2)cc1)C1CC(=O)N(c2ccc(Cl)cc2)C1 (stereo unspecified) | 56* | -2 | 1 | 0 | 0 | 0
Oc1ccc(/C=N/n2c(-c3ccccc3)n[nH]c2=S)cc1Br | -1 | 1 | 0 | 4.6* | . | 0
CCc1ccc(OC2(C)CCN(Cc3ccccc3OC(F)F)C2)cc1 (stereo unspecified) | 73* | -2 | 0 | 0 | . | 0
CCOC(=O)c1ccc(N=c2sc(C(=O)OC)cc(=O)n2Cc2ccco2)cc1 | -10 | -3 | 56* | 0 | 3 | 0
CCOc1ccccc1/C=N/Nc1ccccc1[N+](=O)[O-] | 33 | -2 | 3 | 2 | . | -1
O=C(NN=Cc1ccc2c(c1)OCO2)c1ccc(NC(=O)c2ccccc2Cl)cc1 | . | . | . | . | -71 | .
O=C(CCNC(=O)c1ccco1)Nc1ccc(OC(F)(F)F)cc1 | 111* | -6 | 1 | 0 | 2 | 0
CCN1C(=O)/C(=C/C=C2/Sc3ccccc3N2CCO)SC1=S | -6 | 0 | -4 | -2 | 9 | 0
O=S(=O)(C/C(=C/CO)S(=O)(=O)c1ccccc1)c1ccccc1 | 62* | -8 | -11 | 0 | 1 | 0
Cn1ccsc1=NC(=O)c1ccc(S(C)(=O)=O)cc1 | 11 | -6 | 0 | 2 | 8 | 0
O=C(O)CSc1nc(-c2cccs2)cc(C(F)(F)F)n1 | -7 | -4 | 4 | 1 | 7 | 0
CCN1C(=O)N(S(=O)(=O)C(F)(F)F)[C@@H](c2ccccc2)C(C(=O)OC)=C1C | . | -7 | -1 | 0 | 1 | 0
CC(=NNC(=O)c1cccnc1)c1nnn(-c2nonc2N)c1C | . | . | . | . | 3 | .
N#Cc1c(N)n(CCc2ccc(F)cc2)c2nc3ccccc3nc12 | -7 | -1 | 58* | 1 | -225 | 1
C=CS(=O)(=O)c1c2cc(OC)ccc2nc2ccc(OC)cc12 | 1 | -3 | 53* | 0 | . | 0
COc1c(C=O)c2c(c(OC)c1OC)-c1ccc(OC)c(=O)cc1C(NC(C)=O)CC2 (stereo unspecified) | 90* | -6 | 10 | 4 | . | 0
COc1ccc(OCc2cnc(Cl)s2)cc1 | 55* | 0 | -1 | 0 | 2 | 0
COc1ccccc1NS(=O)(=O)c1cc([N+](=O)[O-])ccc1NN=Cc1c(C)[nH]c2ccccc12 | . | . | . | . | 6 | .
Cc1ccc(NC(=O)COc2ccc(N(C)C(=O)C(C)(C)C)cc2)cc1S(=O)(=O)N1CCCCC1 | . | 0 | -5 | 0 | 4 | 4.6*
Cc1ccccc1Cn1c2ccccc2c2cnn(CC(=O)NCc3ccccn3)c(=O)c21 | -4 | -4 | 2 | 2 | -16 | 0
O=C(NN=Cc1cccs1)c1sccc1-n1cccc1 | . | . | . | . | 8 | .
CC(=O)c1cnc(-c2ccccc2Cl)s1 | 57* | -1 | -1 | 0 | 1 | 0
c1ccc(C[n+]2cccc3c4ccccc4ccc32)cc1 | 53* | 0 | 2 | 1 | -147 | 0
SMILES | Vif inh | MsrA act | N-glyco inh | MsrA inh | UCH37 DUB inh | aDG glyco up
COc1ccc(S(=O)(=O)Nc2ccc3c(c2)n(C)c(=O)n3C)cc1C | 8 | -1 | 31* | 1 | 1 | 0
Cc1cc(C)cc(NC(=O)CCc2nc3sc4c(c3c(=O)[nH]2)CCCC4)c1 | 151* | -1 | -4 | 0 | 1 | 0
CCc1ccc(C=NNC(=O)C(=O)NCCCN2CCOCC2)cc1 | . | . | . | . | 1 | .
Cc1cc(=O)[nH]c(NN=Cc2c(C)nn(-c3ccc(F)cc3)c2Cl)n1 | . | . | . | . | 3 | .
Cc1ccc(S(=O)(=O)/C(C#N)=C/c2c(N3CC(C)OC(C)C3)nc3ccccn3c2=O)cc1 (stereo unspecified) | 67* | -10 | 2 | 0 | 1 | 0
COc1cc(F)c(C2=CC(=O)C[C@H](c3ccc4c(c3)OCO4)C2)cc1F | 16 | -2 | -1 | 0 | -3 | 0
